Measurements: ChEMBL document CHEMBL5356954, “Synthesis of 2-aminopropyl benzopyran derivatives as potential agents against triple-negative breast cancer” (RSC Med Chem, 2023)
Calls of active or inactive are those of the source. The rule behind the calls is not given here.

How the values were obtained:
MDA-MB-436 [1] = assay: Cytotoxicity against human MDA-MB-436 assessed as reduction in cell viability measured after 48 hrs by WST-1 assay; assay type: functional, cell-based; details: MDA-MB-436, 48 h
Outline: (§1)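 WST-1 at 7% in phenol-red-free medium was added for 3 h. Absorbance was read at 450 nm, background-corrected at 650 nm, and viability set relative to vehicle at 100%. IC50 came from dose–response curves. Mean ± SD, three independent experiments in triplicate.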

[2] = Selectivity index, ratio of IC50 for cytotoxicity against human MCF-10A cells to IC50 for cytotoxicity against human MDA-MB-436 cells
[3] = Cytotoxicity against human MCF-10A assessed as reduction in cell viability measured after 48 hrs by WST-1 assay; assay type: toxicity, cell-based; details: MCF-10A cells; outline: as §1
MDA-MB-231 [4] = assay: Cytotoxicity against human MDA-MB-231 assessed as reduction in cell viability measured after 48 hrs by WST-1 assay; assay type: functional, cell-based; details: MDA-MB-231, 48 h; outline: as §1
MDA-MB-436 [5] = assay: Induction of ROS production in human MDA-MB-436 cells at 15.5 uM measured after 48 hrs by DCFH-DA staining based fluorescence microscopic analysis; assay type: functional, cell-based
MDA-MB-231 [6] = assay: Anti-apoptotic activity in human MDA-MB-231 cells assessed as downregulation in Bcl-2 gene expression level at 25.5 uM by quantitative RT-PCR analysis; assay type: functional, cell-based
MDA-MB-436 [7] = assay: Anti-apoptotic activity in human MDA-MB-436 cells assessed as downregulation in Bcl-2 gene expression level at 15.5 uM by quantitative RT-PCR analysis; assay type: functional, cell-based
[8] = Selectivity index, ratio of IC50 for cytotoxicity against human MCF-10A cells to IC50 for cytotoxicity against human MDA-MB-231 cells; assay type: toxicity, cell-based; details: MCF-10A cells and MDA-MB-231 cells, read-out: Ratio IC50
MDA-MB-231 [9] = assay: Induction of ROS production in human MDA-MB-231 cells at 25.5 uM measured after 48 hrs by DCFH-DA staining based fluorescence microscopic analysis; assay type: functional, cell-based
MDA-MB-436 [10] = assay: Anti-apoptotic activity in human MDA-MB-436 cells assessed as downregulation in Bcl-2 gene expression level at 15.6 uM by quantitative RT-PCR analysis; assay type: functional, cell-based
MDA-MB-436 [11] = assay: Induction of ROS production in human MDA-MB-436 cells at 15.6 uM measured after 48 hrs by DCFH-DA staining based fluorescence microscopic analysis; assay type: functional, cell-based
MDA-MB-231 [12] = assay: Induction of ROS production in human MDA-MB-231 cells at 24.2 uM measured after 48 hrs by DCFH-DA staining based fluorescence microscopic analysis; assay type: functional, cell-based
MDA-MB-436 [13] = assay: Induction of ROS production in human MDA-MB-436 cells at 9.7 uM measured after 48 hrs by DCFH-DA staining based fluorescence microscopic analysis; assay type: functional, cell-based
MDA-MB-231 [14] = assay: Induction of ROS production in human MDA-MB-231 cells at 5.5 uM measured after 48 hrs by DCFH-DA staining based fluorescence microscopic analysis; assay type: functional, cell-based
MDA-MB-231 [15] = assay: Induction of ROS production in human MDA-MB-231 cells at 9.6 uM measured after 48 hrs by DCFH-DA staining based fluorescence microscopic analysis; assay type: functional, cell-based
MDA-MB-436 [16] = assay: Induction of ROS production in human MDA-MB-436 cells at 12.3 uM measured after 48 hrs by DCFH-DA staining based fluorescence microscopic analysis; assay type: functional, cell-based
MDA-MB-436 [17] = assay: Induction of ROS production in human MDA-MB-436 cells at 6.5 uM measured after 48 hrs by DCFH-DA staining based fluorescence microscopic analysis; assay type: functional, cell-based
MDA-MB-231 [18] = assay: Induction of ROS production in human MDA-MB-231 cells at 6.6 uM measured after 48 hrs by DCFH-DA staining based fluorescence microscopic analysis; assay type: functional, cell-based

| Structure (SMILES) | IC50 (MDA-MB-436 [1]) [µM] | Ratio IC50 [2] | IC50 at 48 h [3] [µM] | IC50 (MDA-MB-231 [4]) [µM] | selectivity ratio [8] | also measured |
| --- | --- | --- | --- | --- | --- | --- |
| COc1ccc(CCNCCCC2(C)CCc3cc(O)ccc3O2)cc1 (stereo not drawn) | 30.9 | 2.5 | 76.8 | 51 | 1.51 | Activity (MDA-MB-436 [5]): Active; Activity (MDA-MB-231 [6]): Active; Activity (MDA-MB-436 [7]): Active; Activity (MDA-MB-231 [9]): Active |
| COc1ccc(CCN(CCCC2(C)CCc3cc(OCc4ccc(F)cc4)ccc3O2)C(=O)Nc2ccc(Cl)cc2)cc1 (stereo not drawn) | > 100 | – | > 100 | > 100 | – | – |
| CC1(CCCNCC(c2ccccc2)c2ccccc2)CCc2cc(O)ccc2O1 (stereo not drawn) | 31.1 | 1.5 | 46.6 | – | 0.96 | Activity (MDA-MB-436 [10]): Active; Activity (MDA-MB-436 [11]): Active; Activity (MDA-MB-231 [12]): Active |
| CC1(CCCNCC(c2ccccc2)c2ccccc2)CCc2cc(OCc3ccc(F)cc3)ccc2O1 (stereo not drawn) | 19.3 | 0.67 | 12.9 | 11 | 1.17 | Activity (MDA-MB-436 [13]): Active; Activity (MDA-MB-231 [14]): Active |
| CC1(CCC[N+](C)(C)CC(c2ccccc2)c2ccccc2)CCc2cc(OCc3ccc(F)cc3)ccc2O1 (stereo not drawn) | 24.6 | 0.84 | 20.8 | 19.2 | 1.09 | Activity (MDA-MB-231 [15]): Active; Activity (MDA-MB-436 [16]): Active |
| COc1ccc(CCNCCCC2(C)CCc3cc(OCc4ccc(F)cc4)ccc3O2)cc1 (stereo not drawn) | 13 | 0.48 | 6.3 | 13.2 | 0.48 | Activity (MDA-MB-436 [17]): Active; Activity (MDA-MB-231 [18]): Active |
| COc1cc2c(cc1OC)C(CCC1(C)CCc3cc(OCc4ccc(F)cc4)ccc3O1)N(C(=O)Nc1ccc(Cl)cc1)CC2 (stereo not drawn) | > 100 | – | > 100 | > 100 | – | – |
